From the EternaBench riboswitch data

System: MS2 coat protein
Experiment: apparent Kd, MS2 coat protein; higher = weaker binding; RNA-MaP array; theophylline 2 mM where present
How it was run: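 Designs were transcribed by stalled E. coli RNA polymerase on Illumina sequencing-chip clusters. They were titrated with SNAP-549-labelled MS2 coat protein from 0.7 or 1.5 nM, doubling to 3 µM, in 100 mM Tris-HCl pH 7.5, 80 mM KCl, 4 mM MgCl2, BSA, DTT, yeast tRNA and Tween-20, without and then with constant ligand. The apparent Kd is the median of filtered per-cluster fits after normalisation of green signal to red-channel RNA signal and control-cluster median Fmax.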

[1] = designed as: ON switch for theophylline, no ligand
[2] = ligand present: theophylline, designed as: ON switch for theophylline
[3] = designed as: OFF switch for theophylline, no ligand
[4] = ligand present: theophylline, designed as: OFF switch for theophylline

| Sequence | apparent Kd [1] | apparent Kd [2] | apparent Kd [3] | apparent Kd [4] |
| --- | --- | --- | --- | --- |
| AAUAACAUGAGGAUCACCCAUGUAAAAGAUACCAGAGUGAUGAUCCUCCCUUGGCAGCUUAACGCUGAUUGAUUACAAUCAGCGA | 57.6 nM | 173 nM |  |  |
| AAUAACAUGAGGAUCACCCAUGUAAAAGAUACCAGAGUGAUGAUCCUCCCUUGGCAGCUUAAUAACGCUAUUGGAAACAAUAGCG | 78.2 nM | 122 nM |  |  |
| ACACAUGAGGAUCACCCAUGUUCAAUAGAUACCAGUGAUACGGUGCACCCUUGGCAGCUGUUGCUGAGUGAUGGUUCCCUCGGUA | 41.3 nM | 65.4 nM |  |  |
| ACAUGAAGAACAGCGGUGGGCGCGCUCGAUACCAGUACUUUGAUAUACCCUUGGCAGCGACAUGAGGAUCACCCAUGUGAGAUGA |  |  | 18.7 nM | 27.2 nM |
| ACAUGAGGAUCACCCAUGUAAGGUCUUGAUACCAGACGAGAAGUAGUCCCUUGGCAGCAAAUACGUGAGGGUCACACAUGUGUAA |  |  | 23 nM | 46 nM |
| ACAUGAGGAUCACCCAUGUUCCUCAUUGAUACCAGUGAAUUUAGACGCCCUUGGCAGCGAGUUUAAGAAGAAGAAGUUUUUUUUU |  |  | 667 nM | 895 nM |
| ACAUGAGGAUCACCCAUGUUCCUCAUUGAUACCAGUGAAUUUAGACGCCCUUGGCAGCGAGUUUUUUUAUAAGUUUUUUUUUUUU |  |  | 665 nM | 1160 nM |
| ACAUGAGGGAUGGAUACCAGCGACAUGAGGAUCACCCAUGUAUGAGGAUCAGCCAUGUUAUGCCCUUGGCAGCCACGAACAUCAG |  |  | 26.6 nM | 226 nM |
| ACGAACUGUAGUGAUACCAGACGUACAUGAGGAUCACCCAUGUUGUAAACAUGGUGAAUAGUCCCUUGGCAGCACAGUUAGUUCG |  |  | 182 nM | 738 nM |
| ACGUCCAGGUUAAUCGUGGACAUGGUCGAUACCAGUAUUUUAAUCUACCCUUGGCAGCGACAUGAGGAUCACCCAUGUGCGAUGA |  |  | 12.5 nM | 23.4 nM |
| ACGUCCCGUUUACUCGUGGGUUAGGUCGAUACCAGUAUUCAAACUUACCCUUGGCAGCGACAUGAGGAUCACCCAUGUGCGAAGA |  |  | 17.6 nM | 99.5 nM |
| ACGUCUCGUUUACUCGUGGGUUAGCUCGAUACCAGUAUUCAAACUUACCCUUGGCAGCGACAUGAGGAUCACCCAUGUGCGAAGA |  |  | 16.4 nM | 54.9 nM |
| ACUCGGUGUUUGUUGCUCCGAGUACGUGAUACCAGUUAAUUUUAUGGCCCUUGGCAGCAUGGGACAUGAGGAUCACCCAUGUUUA | 375 nM | 396 nM |  |  |
| ACUUUGUCGGGUGAUACCAGCCUCGGCACAUCUCGUGCCGAACAUGAGGAUCACCCAUGUGGCCCUUGGCAGCACAUGACAAAUC | 341 nM | 59.5 nM |  |  |
| AGACAUGAGGAUCACCCAUGUAGCAUGGAUACCAGAUCCAGAUUUAUCCCUUGGCAGCUGUGGUACAGUGAUGGAUUGCUCCUAG |  |  | 79 nM | 122 nM |
| AGAUUACAUGUUUUAAUAAGAUAAACUGAUACCAGUGUAUAUAUUCACCCUUGGCAGCAGCAACAUGAGGAUCACCCAUGUAUUA | 16 nM | 15.2 nM |  |  |
| AGGCAGUAGGUGAUCCACUGCCAAGGUGAUACCAGCAUCGAAAGAUGCCCUUGGCAGCACCAACAUGAGGAUCACCCAUGUAAUA | 108 nM | 663 nM |  |  |
| AGUACUCGAACGGAUACCAGCCGGACAUGAGGAUCACCCAUGUCCUACCAUGGUUCGGUUGGCCCUUGGCAGCCGUUCGUGUACA | 225 nM | 20.2 nM |  |  |
| AGUGUUAUAACUGAUACCAGACCUUUGCUUAUACAUGAGGAUCACCCAUGUAAAAUGGCGGUCCCUUGGCAGCAGAGAAUACACA | 33.5 nM | 12.5 nM |  |  |
| AUAACAUGAGGAUCACCCAUGUUGAGUGAUACCAGACUAUGUAAUGUCCCUUGGCAGCACAAGUAAAGUUAUAAAUAAUGAUAGA | 57.2 nM | 25.1 nM |  |  |
| AUAAGUAAGUUUUCGUGUUUUAUUACAGAUACCAGACUAUACGUUGUCCCUUGGCAGCUGGAUUACAUGAGGAUCACCCAUGUUG |  |  | 24.5 nM | 54.3 nM |
| AUAAGUACGUCAGAUACCAGACAGCCAGACUUACAUGAGGAUCACCCAUGUGGAUGGACGGUCCCUUGGCAGCUGGCCGCAAAAG | 213 nM | 14.2 nM |  |  |
| AUACCUAAUGUUACGUUUUCCUUUUCAGAUACCAGACUUUACGUUGUCCCUUGGCAGCUGUAUUACAUGAGGAUCACCCAUGUUG | 22 nM | 29.7 nM |  |  |
| AUAUUAAAGAGUGAUACCAGACUACAUGAGGAUCACCCAUGUUACAUUUAAAUAUCAUUUGUCCCUUGGCAGCACAUUAAGUACA |  |  | 17.4 nM | 13.3 nM |
| AUCGUACCUGAGGAUACCAGCAUGUGAUCAUAACAUGAGGAUCACCCAUGUAAUCAGUGAUGCCCUUGGCAGCUUAGUCGAUACA | 75.5 nM | 45.2 nM |  |  |
